{
  "source": "paper PMC3178889",
  "about": "(Nature neuroscience, 2011)",
  "key": {"binding of Tα to UNC119": {"test_system": "binding of Tα to UNC119", "set-up": "species or system bovine", "conditions": "GST-UNC119 pulldown from retina lysate in the presence of peptide; immunoblot"}, "human UNC119": {"biological_target": "human UNC119 (Homo sapiens, UniProt Q13432)", "experiment": "Isothermal titration calorimetry", "assay_type": "binding", "conditions": "ITC; for binding relative to the lauroyl Tα peptide: compared with lauroyl-GAGASAEEKH"}, "GST-UNC119": {"test_system": "GST-UNC119", "experiment": "GST-UNC119 pulldown of proteins from retina lysates or HEK cells", "assay_type": "binding, bovine"}, "rod photoreceptors": {"test_system": "rod photoreceptors", "conditions": "passive diffusion after light activation; cited from earlier work"}, "Tα": {"test_system": "Tα", "experiment": "GST-UNC119B pulldown from bovine retina lysate", "assay_type": "binding", "conditions": "unpublished results of the authors"}, "[1]": {"test_system": "GTPase activity of Tα (purified Tαβγ)", "experiment": "GTPase activity of purified Tαβγ in the presence of depleted ROS membranes", "assay_type": "biochemical", "how_it_was_run": "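Purified native transducin (Tαβγ) reconstituted with depleted rod outer segment membranes, which carry rhodopsin and a trace of residual transducin. […] Components (transducin, UNC119, depleted membranes) checked by SDS-PAGE.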"}, "transducin": {"test_system": "transducin", "conditions": "absence of rhodopsin; cited from earlier work"}},
  "note": "Entries after “also recorded” stand apart in the source; their conditions may differ. No end group written: not given here. *: point of attachment. Myristoyl = CCCCCCCCCCCCCC(=O)*; Lauroyl = CCCCCCCCCCCC(=O)*",
  "data": [
    {"substance": "GAGASAEEKH", "values": [
      {"measurement": "competition for binding of Tα to UNC119", "setting": "binding of Tα to UNC119", "value": "did not"}
    ]},
    {"substance": "Lauroyl-GAGASAEEKH", "values": [
      {"measurement": "competition for binding of Tα to UNC119", "setting": "binding of Tα to UNC119", "value": "competes for binding"}
    ]},
    {"substance": "Lauroyl-GSCQSNENSE", "values": [
      {"measurement": "binding relative to the lauroyl Tα peptide", "setting": "human UNC119; listed as Lauroyl-ODR-3", "value": "more than one order of magnitude weaker"},
      {"measurement": "binding relative to the lauroyl Tα peptide", "setting": "human UNC119; listed as ODR-3 N-terminal peptide", "value": "lower affinity interaction"}
    ]},
    {"substance": "Myristoyl-GAGASAEEKH", "values": [
      {"measurement": "interaction with recombinant human UNC119", "setting": "human UNC119", "value": "tight binding"},
      {"measurement": "number of binding sites", "setting": "human UNC119; one-site model", "value": "single site"}
    ]},
    {"substance": "Tα(G2A): Tα with G2 replaced with alanine, a mutation preventing Tα acylation", "values": [
      {"measurement": "interaction with GST-UNC119 in pulldown of protein expressed in HEK cells", "setting": "GST-UNC119; bovine Tα or Tα(G2A) expressed in HEK cells, anti-Tα blot", "value": "does not interact; also recorded: did not interact"}
    ]},
    {"substance": "Tα: rod photoreceptor transducin α-subunit", "values": [
      {"measurement": "interaction with GST-UNC119 in pulldown from retina lysate", "setting": "GST-UNC119; bovine or mouse retina lysate, Coomassie/LC-MS/MS or immunoblot", "value": "UNC119 interacts with Tα; also recorded: is pulled down"},
      {"measurement": "t1/2 of light-induced translocation to the inner segment", "setting": "rod photoreceptors", "value": "3 to 5", "unit": "min"}
    ]},
    {"substance": "Tβγ: transducin βγ subunits", "values": [
      {"measurement": "t1/2 of light-induced translocation to the inner segment", "setting": "rod photoreceptors", "value": "approximately 12 min"}
    ]},
    {"substance": "UNC119B: isoform encoded by UNC119B gene, 61% similar and 52% identical to UNC119", "values": [
      {"measurement": "pulldown of Tα by GST-UNC119B", "setting": "Tα", "value": "pulls down Tα from bovine retina lysate"}
    ]},
    {"substance": "transducin: purified native heterotrimeric transducin", "values": [
      {"measurement": "Kcat of GTPase", "setting": "[1]; depleted ROS membranes reconstituted with transducin", "value": "1.5 moles GTPhydrolyzed/mol transducin/min"},
      {"measurement": "GTPase activity rate of the reconstituted system", "setting": "[1]; purified Tαβγ in the presence of ROS membranes, Fig. 5C red line", "value": 1.5, "unit": "mole GTP/min"},
      {"measurement": "GTP/GDP exchange rate constant", "setting": "transducin", "value": "10^−4 /sec"}
    ]}
  ]
}
